Measurements taken from ChEMBL document CHEMBL4400543, “Identification and Characterization of AES-135, a Hydroxamic Acid-Based HDAC Inhibitor That Prolongs Survival in an Orthotopic Mouse Model of Pancreatic Cancer” (J Med Chem, 2019).

Legend:
[1] = biological target: Histone deacetylase 3 (Homo sapiens, UniProt O15379); assay: Inhibition of recombinant human HDAC3 expressed in SF9 baculoviral system using FAM-labeled acetylated peptide as substrate by EMSA
How it was run: (§1)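 Full-length recombinant human enzyme from an Sf9 baculovirus system, in 100 mM HEPES pH 7.5 with 25 mM KCl, 0.1% BSA, 0.01% Triton X-100 and 1% DMSO. Final enzyme was 0.5 nM for HDAC3, 60 nM for HDAC6 and 5.0 nM for HDAC8. FAM-acetylated peptide was 1 μM. The read-out was product/(substrate+product) by microfluidic mobility shift, with inhibition set against DMSO and no-enzyme controls (quadruplicate). Compounds were tested at 12 threefold-spaced concentrations, and IC50 came from a four-parameter sigmoid fit.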

[2] = biological target: T1, Protein deacetylase HDAC6 (Homo sapiens, UniProt Q9UBN7); assay: Inhibition of recombinant human HDAC6 expressed in SF9 baculoviral system using FAM-labeled acetylated peptide as substrate by EMSA; how it was run: as §1
T1 sequence (Q9UBN7 whole entry): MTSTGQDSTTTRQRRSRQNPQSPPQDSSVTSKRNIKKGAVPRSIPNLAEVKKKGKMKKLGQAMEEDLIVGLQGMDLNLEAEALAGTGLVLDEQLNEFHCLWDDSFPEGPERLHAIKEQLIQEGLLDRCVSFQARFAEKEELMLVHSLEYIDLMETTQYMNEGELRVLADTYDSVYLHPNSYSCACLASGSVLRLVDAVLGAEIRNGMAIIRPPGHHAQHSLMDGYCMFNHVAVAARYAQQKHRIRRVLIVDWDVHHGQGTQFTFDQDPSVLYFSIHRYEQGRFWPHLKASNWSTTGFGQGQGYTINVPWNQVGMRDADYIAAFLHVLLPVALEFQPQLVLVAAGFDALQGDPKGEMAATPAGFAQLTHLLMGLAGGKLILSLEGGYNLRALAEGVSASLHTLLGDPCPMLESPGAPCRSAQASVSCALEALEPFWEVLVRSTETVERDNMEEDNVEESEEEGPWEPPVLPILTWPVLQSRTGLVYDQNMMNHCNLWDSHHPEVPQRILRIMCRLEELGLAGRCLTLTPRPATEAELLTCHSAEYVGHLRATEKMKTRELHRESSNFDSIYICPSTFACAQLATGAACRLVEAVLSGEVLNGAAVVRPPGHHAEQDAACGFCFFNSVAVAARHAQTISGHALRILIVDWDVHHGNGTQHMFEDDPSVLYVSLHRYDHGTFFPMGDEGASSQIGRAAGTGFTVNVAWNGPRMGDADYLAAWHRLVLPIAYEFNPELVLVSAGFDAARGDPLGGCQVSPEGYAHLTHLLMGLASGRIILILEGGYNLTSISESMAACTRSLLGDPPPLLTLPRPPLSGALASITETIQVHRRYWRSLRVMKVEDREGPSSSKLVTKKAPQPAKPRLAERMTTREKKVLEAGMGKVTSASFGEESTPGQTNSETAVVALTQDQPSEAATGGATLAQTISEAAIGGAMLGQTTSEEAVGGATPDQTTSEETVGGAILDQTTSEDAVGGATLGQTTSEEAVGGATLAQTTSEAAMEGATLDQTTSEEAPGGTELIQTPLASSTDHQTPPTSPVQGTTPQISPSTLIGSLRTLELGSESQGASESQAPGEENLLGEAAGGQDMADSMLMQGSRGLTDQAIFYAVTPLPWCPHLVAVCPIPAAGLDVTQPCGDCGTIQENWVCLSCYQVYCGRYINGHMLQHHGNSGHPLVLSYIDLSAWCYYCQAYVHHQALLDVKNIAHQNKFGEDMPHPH

[3] = biological target: T2, Histone deacetylase 8 (Homo sapiens, UniProt Q9BY41); assay: Inhibition of recombinant human HDAC8 expressed in SF9 baculoviral system using FAM-labeled acetylated peptide as substrate by EMSA; how it was run: as §1
T2 sequence (Q9BY41 whole entry): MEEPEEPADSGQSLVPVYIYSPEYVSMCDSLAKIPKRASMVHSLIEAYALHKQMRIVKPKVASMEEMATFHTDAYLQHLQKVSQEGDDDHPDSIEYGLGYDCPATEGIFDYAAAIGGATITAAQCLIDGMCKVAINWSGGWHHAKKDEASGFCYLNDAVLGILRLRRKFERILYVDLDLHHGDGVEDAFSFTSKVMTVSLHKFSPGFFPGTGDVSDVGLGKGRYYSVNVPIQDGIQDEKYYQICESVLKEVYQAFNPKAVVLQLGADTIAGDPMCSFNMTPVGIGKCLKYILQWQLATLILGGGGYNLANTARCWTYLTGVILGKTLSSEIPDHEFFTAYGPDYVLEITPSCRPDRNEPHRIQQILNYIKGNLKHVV

[4] = biological target: T3, Histone deacetylase 11 (Homo sapiens, UniProt Q96DB2); assay: Inhibition of recombinant human HDAC11 expressed in SF9 baculoviral system using FAM-labeled acetylated peptide as substrate by EMSA
T3 sequence (Q96DB2 whole entry): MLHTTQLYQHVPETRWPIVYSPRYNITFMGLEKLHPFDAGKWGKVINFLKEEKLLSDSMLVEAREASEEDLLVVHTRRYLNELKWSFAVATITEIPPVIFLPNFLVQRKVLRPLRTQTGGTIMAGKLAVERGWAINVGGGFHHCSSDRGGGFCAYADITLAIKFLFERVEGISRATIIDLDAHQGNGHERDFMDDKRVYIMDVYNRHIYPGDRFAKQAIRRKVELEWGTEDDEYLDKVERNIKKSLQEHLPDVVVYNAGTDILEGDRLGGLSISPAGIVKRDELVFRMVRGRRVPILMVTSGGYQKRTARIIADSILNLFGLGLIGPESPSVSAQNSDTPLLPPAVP
How it was run: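 Full-length human HDAC11 (Sf9-expressed), 10 nM final, in 100 mM HEPES pH 7.5, 25 mM KCl, 0.1% BSA, 0.01% Triton X-100, 1% DMSO. FAM-acetylated peptide substrate at 100 μM, mobility-shift read-out. Product/(substrate + product) converted to % inhibition. IC50 from a four-parameter fit; dose-response spans 12 threefold dilutions from 30.0 μM.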

[5] = Intrinsic clearance in ICR/CD1 mouse hepatocytes assessed per million cells at 1 uM up to 120 mins by LC-MS/MS analysis; format: ADME, cell-based, Hepatocyte; details: 2 h
[6] = Half life in ICR/CD1 mouse hepatocytes at 1 uM up to 120 mins by LC-MS/MS analysis; format: ADME, cell-based, Hepatocyte; details: 2 h
[7] = Cytotoxicity against mouse KPC monolayer cells assessed as reduction in tumor spheroid intensity after 72 hrs by Alamar Blue assay; format: functional, cell-based
How it was run: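 Monolayer proliferation of STR-authenticated, mycoplasma-checked patient-derived PDAC lines and mouse KPC cells. Plated at 2000 cells/well, treated 72 h, read by alamarBlue. At least triplicate, n = 3–5.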

Histone deacetylase 3, sequence (O15379 whole entry): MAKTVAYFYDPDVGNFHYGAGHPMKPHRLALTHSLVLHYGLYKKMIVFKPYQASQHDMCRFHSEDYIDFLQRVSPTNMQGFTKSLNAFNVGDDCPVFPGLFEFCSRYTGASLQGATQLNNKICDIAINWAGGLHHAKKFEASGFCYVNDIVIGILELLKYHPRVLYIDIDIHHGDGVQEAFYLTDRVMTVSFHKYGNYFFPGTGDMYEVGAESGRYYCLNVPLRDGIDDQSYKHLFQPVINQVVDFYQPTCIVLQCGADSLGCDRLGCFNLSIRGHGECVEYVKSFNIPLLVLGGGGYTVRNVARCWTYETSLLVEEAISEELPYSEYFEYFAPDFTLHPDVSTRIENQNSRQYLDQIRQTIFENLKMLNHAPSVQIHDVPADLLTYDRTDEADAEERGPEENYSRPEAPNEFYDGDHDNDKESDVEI

| SMILES | IC50 [1] | IC50 [2] | IC50 [3] | IC50 [4] | CLH [5] | t1/2 [6] | IC50 [7] |
| --- | --- | --- | --- | --- | --- | --- | --- |
| Cc1[nH]c2ccccc2c1CCNCc1ccc(/C=C/C(=O)NO)cc1 [PANOBINOSTAT] |  |  |  |  |  |  | 8.5 µM |
| CC(C)(C)c1ccc(CN(C(=O)CN(Cc2ccccc2C(F)(F)F)S(=O)(=O)c2ccc(F)c(F)c2)c2ccc(C(=O)NO)cc2)cc1 | > 1000 nM | 362 nM | > 1000 nM | 254 nM |  |  |  |
| O=C(NO)c1ccc(N(Cc2ccc(C(F)(F)F)cc2)C(=O)CN(Cc2ccccc2C(F)(F)F)S(=O)(=O)c2ccc(F)cc2F)cc1 | > 1000 nM | 151 nM | > 1000 nM | 346 nM |  |  |  |
| CC(C)(C)c1ccc(CN(C(=O)CN(Cc2ccccc2C(F)(F)F)S(=O)(=O)c2ccc(F)cc2F)c2ccc(C(=O)NO)cc2)cc1 | > 1000 nM | 289 nM | > 1000 nM | 288 nM |  |  |  |
| O=C(NO)c1ccc(N(Cc2ccc(C(F)(F)F)cc2)C(=O)CN(Cc2ccccc2C(F)(F)F)S(=O)(=O)c2ccc(F)cc2)cc1 | > 1000 nM | 93 nM | > 1000 nM | 304 nM |  |  |  |

More lines, main results first:

| IC50 [1] | IC50 [2] | IC50 [3] | IC50 [4] | CLH [5] | t1/2 [6] | SMILES | IC50 [7] |
| --- | --- | --- | --- | --- | --- | --- | --- |
| > 1000 nM | 230 nM | > 1000 nM | 253 nM |  |  | CC(C)(C)c1ccc(CN(C(=O)CN(Cc2ccccc2C(F)(F)F)S(=O)(=O)c2ccc(F)cc2)c2ccc(C(=O)NO)cc2)cc1 |  |
| > 1000 nM | 86 nM | > 1000 nM | 191 nM | 37.4 µL/min | 37.1 min | O=C(NO)c1ccc(N(Cc2ccc(C(F)(F)F)cc2)C(=O)CN(Cc2c(F)c(F)c(F)c(F)c2F)S(=O)(=O)c2ccc(F)cc2)cc1 |  |
| > 1000 nM | 188 nM | > 1000 nM | 396 nM |  |  | O=C(NO)c1ccc(N(Cc2ccc(C(F)(F)F)cc2)C(=O)CN(Cc2ccccc2C(F)(F)F)S(=O)(=O)c2ccc(F)c(F)c2)cc1 |  |
